Measured values from paper PMC7894042 (ACS chemical neuroscience, 2020).
Read-outs that look alike come from different tables or passages of the source.

What was measured:
[1] = Fluorophore characterization: emission spectra in solvents; type: physicochemical; settings: fluorometer
In short: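 JP-N3 emission spectra were recorded in toluene, acetone, MeOH and H2O. Each spectrum was fitted with a single six-component split pseudo-Voigt curve to give a reference line shape.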

[2] = target: T1, Kv2.1 channels (Rattus norvegicus, UniProt P15387); settings: values for GxTX are from ref [23], cited from earlier work
T1 sequence (P15387 1-857): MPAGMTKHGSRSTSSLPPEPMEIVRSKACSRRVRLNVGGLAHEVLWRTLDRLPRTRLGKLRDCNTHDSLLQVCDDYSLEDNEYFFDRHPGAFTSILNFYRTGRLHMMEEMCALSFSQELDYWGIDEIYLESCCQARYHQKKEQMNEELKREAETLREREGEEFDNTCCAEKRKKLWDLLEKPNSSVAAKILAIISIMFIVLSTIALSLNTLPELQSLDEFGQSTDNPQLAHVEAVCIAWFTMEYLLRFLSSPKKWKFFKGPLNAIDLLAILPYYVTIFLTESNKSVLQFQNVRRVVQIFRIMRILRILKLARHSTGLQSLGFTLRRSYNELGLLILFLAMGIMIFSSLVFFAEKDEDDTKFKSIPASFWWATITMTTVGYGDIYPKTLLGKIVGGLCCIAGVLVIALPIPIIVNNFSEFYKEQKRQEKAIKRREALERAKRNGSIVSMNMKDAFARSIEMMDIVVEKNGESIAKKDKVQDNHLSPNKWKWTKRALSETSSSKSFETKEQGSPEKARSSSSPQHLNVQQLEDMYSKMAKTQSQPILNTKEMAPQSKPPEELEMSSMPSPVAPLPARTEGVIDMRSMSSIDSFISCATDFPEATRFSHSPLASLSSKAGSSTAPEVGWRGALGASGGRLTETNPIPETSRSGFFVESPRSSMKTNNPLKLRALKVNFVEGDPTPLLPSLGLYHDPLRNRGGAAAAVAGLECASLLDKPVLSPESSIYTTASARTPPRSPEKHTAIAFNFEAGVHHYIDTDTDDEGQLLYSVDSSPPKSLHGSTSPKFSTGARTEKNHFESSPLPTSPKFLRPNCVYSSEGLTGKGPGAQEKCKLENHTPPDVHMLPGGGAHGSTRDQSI

[3] = system: Kv2.1 closed state VSD; settings: ref [22], cited from earlier work; for effect on channel opening / gating charge: Kv2.1
[4] = system: mice; settings: injected into mice; no reference or experiment given; cited from earlier work

Row | Compound | emission peak in MeOH ([1]; 200 nM JP-N3, anhydrous MeOH) | emission peak in hydrocarbon ([1]; 200 nM JP-N3, anhydrous hydrocarbon solvent) | Kd ([2]; 0 mV) | koff ([2]; 0 mV) | kon ([2]; 0 mV) | Kd ([2]; −100 mV) | koff ([2]; −100 mV) | kon ([2]; −100 mV) | effect on channel opening / gating charge [3] | toxicity [4] | affinity for Kv2.1 closed state VSD relative to its open state [3]
1 | [N-]=[N+]=NCc1cc(=O)cc2oc3c4c5c(cc3nc1-2)CCCN5CCC4 [JP-N3, 10-(azidomethyl)-julolidino-phenoxazinone] | 640 nm | 609 nm | – | – | – | – | – | – | – | – | –
2 | Met35Nle guangxitoxin-1E [GxTX] | – | – | 1.52 ± 0.81 µM | 38 ± 9 × 10^−3 s^−1 | 2.5 ± 1.2 × 10^−5 s^−1 nM^−1 | 0.00255 ± 0.00101 µM | 0.84 ± 0.18 × 10^−3 s^−1 | 3.30 ± 1.10 × 10^−4 s^−1 nM^−1 | inhibiting early, fast gating charge transitions | – | –
3 | guangxitoxin-1E (EGECGGFWWKCGSGKPACCPKYVCSPKWGLCNFPMP; UniProt P84835 1-36, looked up) [GxTX-1E] | – | – | – | – | – | – | – | – | shifting channel opening to more depolarized potentials | no toxicity up to 10 mg/kg | 5400 fold
